Reference: the RNAGym collection of RNA variant scans (doi:10.1126/science.aae0568)
Fewer inactive variants are shown than the library holds.

B1: tRNA (parent)
chain: GUUCCGUUGGCGUAAUGGUAACGCGUCUCCCUCCUAAGGAGAAGACUGCGGGUUCGAGUCCCGUACGGAACG

Variants of: B1
Experiment: yeast fitness relative to wild type (ratio to wild type); higher = fitter; tRNA-Arg(CCU), competitive growth, 37 C, YPD
Procedure, shortened: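 Variants of the tRNA-Arg(CCU) gene were chemically synthesised with a 3% per-site mutation rate across 69 sites and placed at the native genomic locus in Saccharomyces cerevisiae. Six parallel replicates of the pooled strains were competed in YPD at 37°C for 24 hours, and gene amplicons from the start and end populations were read by 100-nucleotide paired-end sequencing. Darwinian fitness relative to wild type was derived from changes in genotype frequencies. Genotypes required ≥ 100 starting reads, and estimates < 0.5 were set to 0.5.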

Row | Variant | yeast fitness
1 | G9A C33U C55G | 0.66
2 | C11G C34U G41A | 0.544
3 | G23A U26G A40C C46G C60G | ≤ 0.5
4 | C11G G39C U47C C60A C61G | ≤ 0.5
5 | U16C A36U A65U | ≤ 0.5
6 | U28C G52A C61U A70C | 0.549
7 | U7G G9A | 0.827
8 | U32C C34U G44C | ≤ 0.5
9 | C5A A69C | 0.919
10 | C4U G12A A40U | 0.642
11 | U26A C30A C34A A45C | ≤ 0.5
12 | C11A A21C C31A C46G | ≤ 0.5
13 | A20C A37C A43G C62U | ≤ 0.5
14 | U8A U26C A43U C55U | ≤ 0.5
15 | U54A A69U | 0.671
16 | G9C A15U U28G C55G A69U | 0.599
17 | A14G C30A | 0.861
18 | U8A C24A U64A | ≤ 0.5
19 | G25C A40G U47A A57C G63A | ≤ 0.5
20 | A14G G41C | 0.917
21 | A37C G38A C66U | 0.587

Row | Variant | yeast fitness
22 | C22G G23A C46U A57G | ≤ 0.5
23 | U2C G25A A42U A65C G67U | 0.578
24 | G9C G51C G52A | ≤ 0.5
25 | C5U C22U C30G A57U C66U A70U | ≤ 0.5
26 | U2C C29U G56A | 0.625
27 | A15U U19G C27A U28A | 0.578
28 | C4U A20U U53C G67C | ≤ 0.5
29 | A42C G50C | 0.548
30 | U8G A37U C66U | ≤ 0.5
31 | U2C A40C G52C G67A | 0.56
32 | U2A C24U | 0.95
33 | U53G G56C G67A | ≤ 0.5
34 | C31A A37G C55U A57G | 0.531
35 | G48A G58A U59G G67A | ≤ 0.5
36 | C4A G6A C11A C22U C29U C61A G67A | ≤ 0.5
37 | C5U U13A G38C U47G C62U | ≤ 0.5
38 | C11G A57G | 0.624
39 | C27G A42G G68A | ≤ 0.5
40 | C11U C49U C61G A65C | 0.534
41 | G25C C33A A43C G68A | ≤ 0.5
42 | C27U A37G G41A G50C | 0.649

Row | Variant | yeast fitness
43 | C11U U19G A20U | 0.764
44 | A15C C30U G67A | ≤ 0.5
45 | U7G A20G C60U C61G | ≤ 0.5
46 | C33U C34A U53G U54A | 0.588
47 | A20U U47A U53C | 0.532
48 | A21U C24G C62G C66U | ≤ 0.5
49 | A20C A37C G41C G51C | ≤ 0.5
50 | C5G A45G | 0.984
51 | C22U C30U C33U U47A G58A A65C | ≤ 0.5
52 | A14U A15U C34G A42C | 0.537
53 | G6A A20G C60G | ≤ 0.5
54 | C29A A42U | 0.632
55 | C4G C29G A37U C49A G58C | 0.502
56 | A14C C34G A43U C62A | 0.716
57 | C5G A20G A36G C66A | ≤ 0.5
58 | U2G C4U G25A A40C C46U | ≤ 0.5
59 | C34G G58A G63C | ≤ 0.5
60 | C11U U26G G67C | ≤ 0.5
61 | C30U C33G A65C | 0.577
62 | A20C A36U G39C | 0.618
63 | G18A U19A A70U | 0.657

Row | Variant | yeast fitness
64 | A14G C30A C34A A43C | ≤ 0.5
65 | C29G C30G C49A G56C C61U | 0.982
66 | G10A A21C C24A A65C A69C | ≤ 0.5
67 | A15G A37C | 0.666
68 | C24G A43C C46G U53G C61U | ≤ 0.5
69 | G9C U16G C66G | ≤ 0.5
70 | A15G U19A U28A C55A A65U | ≤ 0.5
71 | U3A A70G | 1
72 | C5A A14G C24A C66G | ≤ 0.5
73 | G6A A40U U53A C61A A65U A69U | 0.511
74 | C24G A36G A45G A65U | ≤ 0.5
75 | A20C C34A A37G C46A A70C | ≤ 0.5
76 | C29G G39C A65C | 0.546
77 | U16C G44A C49U U54C G56C | ≤ 0.5
78 | G18A A70U | 0.956
79 | C27A C30G G41C | ≤ 0.5
80 | U28A C29U A45C A69C | 0.541
81 | G10A U16C U35C A40U | ≤ 0.5
82 | C31G G56U | 0.723
83 | A14C C34U G39C | 0.625
